# Screens: PubChem, several laboratories
# Shown are actives, neighbours in structure and some others; about 1.3% of the full set was active somewhere.
# CHT PAM: human CHT allosteric activation | AID 488977 | B-score at 10 µM | hit rate 0.49% among 310,000 | CHT-expressing cells, membrane potential dye, choline EC20; stronger effect = higher value; LV-AA mutant CHT in HEK293 cells | Q9GZV3;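 active means initial fluorescence not abnormally high and integrated response B-score, plate-corrected, over 3 SD above library mean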
# proCasp7 act: counter-screen for procaspase-3 activators: activators of human procaspase-7 | recombinant procaspase-7, Ac-DEVD-pNA absorbance 405 nm; D23A/D198A/D206A triple mutant, cannot self-cleave; scale: DMSO 0, 5 µM enzyme 100 | P55210 | activation, % at 8.5 µM | hit rate 0.093% among 330,000;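 active means percent activation above the screen-wide mean plus 3 SD, cut at about 25% in these data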
#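 buffer or medium = Zinc-free HEPES/NaCl buffer, pH 7.4 | material = Procaspase-7 triple mutant (PC-7 D3A) | input = 2 µM procaspase-7 mutant as dispensed | signal = Epi-absorbance of released pNA at 405 nm, two timepoints | timing = 1 h preincubation, 2 h reaction | replicates = singlicate compound testing | evaluation = % activation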
# CHT block: inhibitors of human choline transporter CHT; Q9GZV3; CHT-expressing cells, membrane potential dye, choline response; stronger effect = lower value; B-score at 10 µM; hit rate 0.86% among 310,000;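 active means B-score over 3 SD under the library average, and starting fluorescence ratio not unusually high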;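 further: choline stimulus applied at its EC90 after an EC20 pre-addition; B-score computed on integrated fluorescence ratio after choline addition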
# proCasp3 act: procaspase-3 (human) activation | activation, % at 8.5 µM | AID 463141 | hit rate 0.11% among 330,000 | recombinant procaspase-3 D3A, Ac-DEVD-pNA absorbance 405 nm;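 active means activation above the mean of all tested compounds plus 3 SD, cut at about 21% in these data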;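 further: 0% = DMSO alone and 100% = DMSO wells spiked with extra 5 µM PC-3 D3A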
# Target sequence (P42574 whole entry D9A/D28A/D175A): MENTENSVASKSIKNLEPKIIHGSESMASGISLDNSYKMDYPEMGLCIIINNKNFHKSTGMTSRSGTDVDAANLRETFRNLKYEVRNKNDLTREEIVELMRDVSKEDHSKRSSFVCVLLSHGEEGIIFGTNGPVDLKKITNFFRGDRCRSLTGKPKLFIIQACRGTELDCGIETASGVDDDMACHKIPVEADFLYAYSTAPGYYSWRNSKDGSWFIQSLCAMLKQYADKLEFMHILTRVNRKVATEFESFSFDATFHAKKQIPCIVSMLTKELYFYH
#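 Compound: 8.5 µM single point, 0.8% DMSO / Material: Autoprocessing-dead procaspase-3 D3A mutant enzyme / Timing: 1 h preincubation plus 2 h reaction at 25 °C / Medium: Zinc-free HEPES/NaCl buffer with 0.01% Triton X-100 at pH 7.4 / Technique: 405 nm absorbance of p-nitroaniline, reads at 0 and 120 min / Repeats: one well per compound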
# CHT block conf: human CHT inhibition, confirmatory screen; CHT activity remaining % of control (stronger effect = lower value), % at 10 µM; shares compounds with CHT block; CHT-expressing cells, choline membrane potential dye; LV-to-AA substituted CHT, HEK293 cells; AID 493221; hit rate 70% among 2,400;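 active means choline transporter activity left, mean of duplicates at 10 µM, below buffer-only control mean minus 3 SD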;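 further: depolarization triggered by choline at its EC90 following an EC20 pre-addition; 0% = hemicholinium-3 full block and 100% = buffer-only control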
# HEK293 MPD ctr: activity in parental HEK293 cells lacking CHT | AID 493222 | membrane potential ratio readout (active if shifted either direction beyond buffer ±3SD; no single direction) at 10 µM | shares compounds with CHT block | membrane potential dye, choline response; active = decrease or increase beyond buffer ±3SD | hit rate 4% among 2,400;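 further: parental cells lack the transporter so any hit is non-specific; ratio is peak minus trough fluorescence over baseline after EC90 choline challenge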
# Numbers without * were called inactive; i = inactive; · = no result given.
SMILES,CHT PAM,proCasp7 act,CHT block,proCasp3 act,CHT block conf,HEK293 MPD ctr
CN(C(=O)COC(=O)/C=C/c1cccs1)c1c(N)n(Cc2ccccc2)c(=O)[nH]c1=O,i,2.3,i,3.5,·,·
CCCCN1C(=O)C(O)(CC(=O)c2ccco2)c2cc(Br)ccc21 (stereo not given),i,-18.1,-5.64*,-7.7,i,i
CCCn1c(N)c(N(CCOC)C(=O)CSc2ccccc2)c(=O)[nH]c1=O,·,10.2,·,5.1,·,·
CCOc1cccc(C(=O)Nc2cc(-c3nn4c(C)nnc4s3)ccc2C)c1,i,-0.3,i,4.8,·,·
CCN1C(=NCc2ccc(OC)cc2)N[C@@H](c2ccccc2)[C@H](C(=O)OC)[C@H]1C,·,6.0,·,-3.8,·,·
CCCCOC(=O)c1ccc(NC(C)=O)cc1,i,-0.1,i,-3.1,·,·
CC1Cc2nc(SCC(=O)N3CCCc4ccccc43)n(C)c(=O)c2S1 (stereo not given),i,0.7,-7.59*,-6.9,23.6%*,i
O=C(Nc1ccccc1)c1cccc(S(=O)(=O)NC2CCCC2)c1,i,-7.6,-5.17*,11.5,36.4%*,i
CCCn1nc([N+](=O)[O-])c(C(C#N)c2nc3ccccc3o2)c(Cl)c1=O (stereo not given),i,-21.9,-12.4*,-18.6,16.4%*,i
CC(=O)N(c1ccccc1)c1nc(/C=C/C(=O)Nc2c(C)cc(C)cc2C)cs1,i,-1.7,-5.28*,8.2,i,i
CCn1c(N2CCN(S(=O)(=O)c3ccc(F)cc3)CC2)nc2ccccc21,i,-0.3,i,-1.7,·,·
C=CCNC(=O)c1ccc(C2SCC(=O)N2Cc2ccccc2)cc1 (stereo not given),i,-0.9,-6.97*,1.1,70.0%*,i
CC1CN(C(=O)C(C)OC(=O)c2ccc3ncsc3c2)CC(C)O1 (stereo not given),·,0.2,·,2.3,·,·
O=C(CC(CC(=O)c1ccc(Cl)cc1)c1ccccc1C(=O)O)c1ccc(Cl)cc1,i,-17.2,-5.83*,1.8,40.4%*,i
Oc1ccc(Cl)cc1C1=NNC(c2cccs2)C1 (stereo not given),i,-43.0,i,-13.9,·,·
N#Cc1ccc(-c2ccc3c(c2)OCO3)nc1SCC(=O)OCc1ccccc1,i,-22.3,i,-21.6,·,·
COc1ccccc1OCC(=O)NCCS(=O)(=O)N1CCN(c2ccccc2)CC1,i,-1.0,-6.9*,-4.7,58.5%*,i
COc1cccc(CNC(=O)COC(=O)c2ccc(Cl)s2)c1,·,3.9,·,-6.3,·,·
O=C(C1Cc2ccccc2CN1S(=O)(=O)c1ccc(F)cc1)N1CCCCC1 (stereo not given),i,2.3,-6.29*,2.7,3.1%*,i
Cc1ccc(C(C(=O)NC2CCCCC2)N(C(=O)Cc2c[nH]c3ccccc23)c2ccccc2C)o1 (stereo not given),i,-1.8,i,-1.2,·,·
CCOC(=O)Nc1cccnc1Sc1ccc(Cl)cc1,i,-0.5,i,-3.2,·,·
CC(=O)c1ccc(OCC(O)CN2CCC(C)CC2)cc1 (stereo not given),i,2.5,i,-3.8,·,·
COc1ccc(C(=O)NC(=S)NNC(=O)c2ccc(C)cc2)cc1,i,-2.8,-7.2*,3.2,48.7%*,i
CCOc1ccccc1NC(=O)COC(=O)CN1C(=O)NC(C)(C)C1=O,·,-6.1,·,3.7,·,·
CC1=NN(C(N)=S)C(=O)C1N=Nc1c(Br)cc(Br)cc1Br (stereo not given),i,-1.8,-7.65*,7.3,31.1%*,i
O=S(=O)(NCCNc1ncc(C(F)(F)F)cc1Cl)C(F)(F)F,i,5.2,-9.61*,6.0,42.0%*,i
